Only some compounds are listed: those with a hit (about 4.7% of all), similar ones and a draw of the others.
RGS4 block: RGS4 inhibitors, primary screen, cell-based, HEK293 M3R inducible RGS4, calcium flux; Regulator of G-protein signaling 4 (Homo sapiens), P49798; Fluo-4 calcium flux; active compounds read high; triggered by carbachol at its EC20; B-score at 10 µM; 0.45% of 310,000 active; AID 463165, 2010;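 active = B-score, a plate-corrected calcium signal, over three deviations above library mean, with baseline fluorescence within five deviations of library mean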;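 note: RGS4 expression induced by doxycycline in cells with stable M3 receptor; B-score is computed from the integrated fluorescence ratio over baseline after carbachol; higher B-score means a larger calcium signal and so more RGS4 inhibition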
MrgX1 agonist: agonists of human MrgX1 receptor, primary screen, HEK293 cells, Fluo-4 calcium flux | Mas-related G-protein coupled receptor member X1 (Homo sapiens), Q96LB2 | B-score at 10 µM | Fluo-4 calcium fluorescence, agonist mode; active compounds read high | 0.44% of 310,000 active;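 active = calcium response B-score plate-corrected fluorescence ratio at least 3 library SD, with starting fluorescence B-score inside 5 SD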
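times = overnight plating, then 30 min 37 °C plus 30 min room-temperature dye loading | assay system = stable human MrgX1 HEK293 cell line | input = fifteen thousand cells per well | signal = kinetic calcium dye fluorescence, Fluo-4 NW | dosing = compound delivered in addition one of three | read-out = B-scored fluorescence response ratio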
MrgX1 PAM: positive allosteric modulators of MrgX1, primary screen, HEK293 cells, Fluo-4 calcium flux; 0.63% of 310,000 active; FDSS; active compounds read high; B-score at 10 µM; AID 588675, 2011; Mas-related G-protein coupled receptor member X1 (Homo sapiens), Q96LB2;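 active = plate-corrected calcium response at least 3 library SD above typical, normal starting fluorescence, not activating the receptor alone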;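 note: compound read alongside a low EC10 to EC30 dose of BAM8-22 agonist; peak minus trough fluorescence over baseline measured at the second addition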
Cl transport mod: KCC2 cotransporter modulators, thallium flux, primary screen, cell-based, HEK293 KCC2, FluoZin-2 fluorescence, MLSMR | Solute carrier family 12 member 5 (Homo sapiens), Q9H2X9 | KCC2 cells, thallium flux FluoZin-2 fluorescence | B-score of Tl+ flux slope (higher = more flux/activation; lower = inhibition) at 10 µM | 2.2% of 190,000 active;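 active = thallium flux slope and its plate-corrected score both differing from the plate sample mean at a set confidence after two filtering rounds, in either direction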;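 note: slope of fluorescence scaled to starting intensity during 10 to 20 s after thallium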
Target sequence (Q9H2X9 whole entry, looked up): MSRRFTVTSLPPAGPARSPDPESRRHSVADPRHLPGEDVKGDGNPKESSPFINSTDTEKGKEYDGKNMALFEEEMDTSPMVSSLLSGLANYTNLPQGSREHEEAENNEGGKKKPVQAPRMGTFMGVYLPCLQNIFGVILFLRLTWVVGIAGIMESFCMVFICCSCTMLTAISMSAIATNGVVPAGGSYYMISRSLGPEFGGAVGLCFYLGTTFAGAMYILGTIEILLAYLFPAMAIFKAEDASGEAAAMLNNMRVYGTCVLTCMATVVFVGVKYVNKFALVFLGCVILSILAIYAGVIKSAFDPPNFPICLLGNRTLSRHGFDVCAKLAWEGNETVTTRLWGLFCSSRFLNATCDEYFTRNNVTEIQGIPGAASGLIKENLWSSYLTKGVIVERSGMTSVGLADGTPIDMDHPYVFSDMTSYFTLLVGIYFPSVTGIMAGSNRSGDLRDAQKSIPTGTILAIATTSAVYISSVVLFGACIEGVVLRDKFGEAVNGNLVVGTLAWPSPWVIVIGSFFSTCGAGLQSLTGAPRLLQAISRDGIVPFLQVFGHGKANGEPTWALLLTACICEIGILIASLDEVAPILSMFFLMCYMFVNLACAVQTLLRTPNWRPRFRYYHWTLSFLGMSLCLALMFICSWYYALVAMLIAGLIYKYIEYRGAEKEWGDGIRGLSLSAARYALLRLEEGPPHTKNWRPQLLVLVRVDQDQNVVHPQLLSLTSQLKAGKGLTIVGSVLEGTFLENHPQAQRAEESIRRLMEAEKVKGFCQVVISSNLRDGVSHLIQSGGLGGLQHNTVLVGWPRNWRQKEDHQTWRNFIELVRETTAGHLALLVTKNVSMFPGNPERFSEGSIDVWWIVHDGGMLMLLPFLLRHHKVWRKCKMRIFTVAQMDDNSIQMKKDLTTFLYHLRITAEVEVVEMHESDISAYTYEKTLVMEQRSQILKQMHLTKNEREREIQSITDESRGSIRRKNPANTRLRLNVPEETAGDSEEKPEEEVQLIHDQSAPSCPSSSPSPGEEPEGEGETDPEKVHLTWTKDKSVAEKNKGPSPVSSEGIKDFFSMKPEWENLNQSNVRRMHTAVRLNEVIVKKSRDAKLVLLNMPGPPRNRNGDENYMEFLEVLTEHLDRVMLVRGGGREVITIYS
RGS4 act: RGS4 potentiators or activators, primary screen, cell-based, HEK293 M3R inducible RGS4, calcium flux | AID 463111, 2010 | B-score at 10 µM | 0.92% of 310,000 active | carbachol calcium flux Fluo4; active compounds read low;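 active = B-score of the integrated calcium signal more than 4 SD below the library mean, with starting fluorescence not abnormally high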;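 note: negative B-score means reduced calcium response which marks RGS4 activation or potentiation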
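Assay system: HEK293 FlpIn-TREx cells, stable M3R, doxycycline-inducible RGS4 / Probe or stimulus: carbachol, ECmax concentration / Times: overnight RGS4 induction, 30 min dye load 37 °C, 20 min compound RT / Signal: kinetic calcium fluorescence imaging with Fluo4-AM dye, 2 µM / Measure: Agonist-evoked peak-minus-minimum fluorescence over baseline, integrated ratio, B score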
MrgX1 antagonist: antagonists of human MrgX1 receptor, primary screen, HEK293 cells, Fluo-4 calcium flux; BAM8-22 antagonism; active compounds read low; B-score at 10 µM; 1.3% of 310,000 active; AID 588676, 2011;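 active = calcium-response B-score plate-corrected more than 3 library SD below zero, starting fluorescence within 5 deviations, no agonist response on first addition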;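 note: peak minus trough fluorescence over baseline after final BAM8-22 challenge near maximal dose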
KCC2 secondary: KCC2 modulators in sodium-free buffer, confirmation, cell-based, HEK293 KCC2, thallium flux, secondary assay; shares compounds with Cl transport mod; normalised thallium flux (F/F0 slope) at 10 µM; FluoZin2 fluorescence; active compounds read high; 15% of 3,700 active;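 active = thallium flux slope above the same plate's solvent-only control mean plus 3 SD; inconclusive = the two replicate wells disagree; inactive = no significant difference from solvent-only control wells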
KCC2 bumet counter: thallium flux persisting under bumetanide in KCC2 cells, confirmation, counter-screen for KCC2 modulator project, cell-based, HEK293 KCC2, FluoZin2, secondary assay 3; 49% of 3,700 active; shares compounds with Cl transport mod; normalized thallium flux at 10 µM; HEK293-KCC2 + bumetanide/ouabain; active compounds read high; AID 1714, 2009;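 active = thallium entry rate above the same plate's blocked-transporter control wells by more than 3 SD; inconclusive = the two repeat wells disagree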;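 note: raw slope of fluorescence over initial fluorescence between 10 and 20 s after thallium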
KCC2 sec2: KCC2 modulators without ouabain present, confirmation, cell-based, HEK293 KCC2, thallium flux, FluoZin2, secondary assay 2; shares compounds with Cl transport mod; thallium flux FluoZin2 fluorescence; actives lie on both sides; F/F0 rise rate, 10–20 s post-thallium; normalized thallium flux at 10 µM; 23% of 3,700 active;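 active = thallium flux slope more than 3 SD above or below the plate's solvent-only control mean, mostly below; inconclusive = the two repeat wells disagreed; inactive = no significant shift from solvent-only controls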;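 note: raw slope with 0.1% DMSO as baseline and bumetanide as block control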
HEK293 Tl flux: thallium flux modulation in parental HEK cells, confirmation, counter-screen for KCC2 modulator project, cell-based, counterscreen 1 | shares compounds with Cl transport mod | thallium flux rate (normalised fluorescence) at 10 µM | 46% of 3,700 active | HEK293 parental cells, thallium flux FluoZin2, ouabain; baseline-ratio fluorescence slope, 10–20 s after thallium | AID 1716, 2009;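 active = thallium flux rate significantly above the same plate's solvent-only control wells, beyond their mean plus 3 SD; inconclusive = the two replicate wells gave conflicting results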
KCC2 ouabain: KCC2 inhibitors and activators, ouabain retest, confirmation, HEK-KCC2 cells | shares compounds with Cl transport mod | HEK293-KCC2, thallium flux FluoZin2 fluorescence; bidirectional: low = inhibitor, high = activator | raw Tl+ flux slope (below DMSO = inhibition, above = activation) at 10 µM | 48% of 3,700 active;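 active = thallium flux slope beyond 3 SD from same-plate DMSO control mean in most replicates, usually higher, sometimes lower; inconclusive = repeat tests gave conflicting results; inactive = no significant difference from controls in most replicates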;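 note: slope of initial-normalized fluorescence between seconds 10 and 20 after thallium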
HEK293 Tl flux2: native HEK Tl+ uptake effects, second counter-screen – HEK cells, counterscreen 2, counter-screen for KCC2 modulator project, confirmation; shares compounds with Cl transport mod; HEK293 parental, thallium flux FluoZin-2 fluorescence slope; thallium flux slope at 10 µM; 33% of 3,700 active; AID 1718, 2009;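 active = thallium flux slope above the same plate's solvent-control mean plus 3 SD in both duplicate wells; inconclusive = duplicate wells that disagreed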;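 note: run without ouabain in cells lacking the KCC2 cotransporter; slope of fluorescence scaled to its starting value between 10 and 20 s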
Numbers without * were called inactive; i = inactive; ? = inconclusive; / = no result given.

SMILES | RGS4 block | MrgX1 agonist | MrgX1 PAM | Cl transport mod | RGS4 act | MrgX1 antagonist | KCC2 secondary | KCC2 bumet counter | KCC2 sec2 | HEK293 Tl flux | KCC2 ouabain | HEK293 Tl flux2
c1coc(CNc2nc3nonc3nc2NCc2ccco2)c1 | / | i | i | / | / | i | ? | 0.0049 | 0.028* | 0.0073 | 0.019 | 0.011
COC(=O)/C(C#N)=C/c1c[nH]c2ccccc12 | i | i | i | -1.8 | i | i | / | / | / | / | / | /
CC(=O)c1nc2ccccc2n1S(=O)(=O)c1ccc(C)cc1 | i | i | i | 5.6* | i | i | 0.011 | ? | 0.029 | 0.0076 | 0.018 | 0.01
Cc1cc2ncn(CCC(=O)NC(C)(C)C)c2cc1C | i | i | i | -0.24 | i | i | / | / | / | / | / | /
CCC(C)n1c(=S)[nH]c2ccccc2c1=O (configuration not stated) | i | i | i | 101* | i | i | 0.042* | 0.14* | 0.055* | 0.13* | 0.11* | 0.039*
Cc1ccnc(Nc2nc(-c3ccc(Cl)cc3)cs2)c1 | i | i | i | / | i | i | / | / | / | / | / | /
COc1ccccc1N(C)S(=O)(=O)c1ccc(C(=O)Nc2ccc3nc(C)sc3c2)cc1 | i | i | i | -2.3 | i | i | / | / | / | / | / | /
CCCCNC(=O)N(O)C1N(/N=C/c2ccccc2OC)C(=S)SC1(C)C (configuration not stated) | i | i | i | / | i | i | / | / | / | / | / | /
Clc1cccc(-c2nnc(SC/C=C/c3ccccc3)n2Cc2ccco2)c1 | i | i | i | -3.3* | i | i | 0.0052 | ? | 0.03 | 0.0059* | 0.015* | ?
CN(C)C(=S)Nc1nc2ccccc2s1 | i | / | / | 69* | i | / | 0.017* | 0.089* | 0.034 | 0.032* | 0.059* | 0.017*

Bioassay records: PubChem, several laboratories
